Results taken from publication PMC3993885 (Journal of Natural Products, 2014).

Legend:
[1] = system: dicotyledons; conditions: cited from earlier work
[2] = system: Xanthomonas oryzae; conditions: cited from earlier work
[3] = system: HEK293 cell line; assay: Cytotoxicity / survival in HEK293 cells, same conditions as the NF-κB assay; assay type: cell-based, human
[4] = system: TNF-α-induced NF-κB activity; assay type: cell-based, human; conditions: at 50 μM; TNF-α 2 ng/mL, 6 h
[5] = Chemical stability of 2 monitored by 1H and 13C NMR; assay type: physicochemical; conditions: in DMSO-d6 at room temperature (20 °C), after a month
Outline: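 1D 1H and 13C spectra were recorded at 400 MHz or 500 MHz. Conversion was judged from a second set of NMR signals assigned to the C-8′ dehydration product.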

| Compound | herbicidal activity [1] | toxicity toward dicotyledons [1] | growth inhibition of Xanthomonas oryzae [2] | NF-κB % survival ([3]; % survival at a concentration of 50 μM) [%] | IC50 ([3]; read-out: HEK293 cell line cytotoxicity IC50, same conditions as the NF-κB assay) [µM] | NF-κB % inhibition [4] [%] | conversion of 2 to 2a (dehydration at C-8′) [5] [%] |
| --- | --- | --- | --- | --- | --- | --- | --- |
| COC(=O)[C@H]1O[C@@H]2C[C@H]3O[C@@H](n4cnc5c(N)ncnc54)[C@H](OC)[C@H]3O[C@@]2(O)[C@@H](O)[C@@H]1O [Compound 5, Herbicidin B] | herbicidal | selectively toxic | significantly inhibited the growth |  |  |  |  |
| 9′-deoxy-8′,8′-dihydroxyherbicidin B [Compound 2] |  |  |  | 45.1 ± 5.7 | 13.7 ± 3.3 | 96.2 ± 4.9 | ~70 |
| C/C=C(\CO)C(=O)O[C@H]1[C@H](O)[C@@H](C(=O)OC)O[C@@H]2C[C@H]3O[C@@H](n4cnc5c(N)ncnc54)[C@H](OC)[C@H]3O[C@]21O [Compound 4, Herbicidin A] | herbicidal | selectively toxic | significantly inhibited the growth |  |  |  |  |
| aureonucleomycin [Compound 9] | herbicidal | selectively toxic | significantly inhibited the growth |  |  |  |  |
